≈ marks a conversion by molar mass, not a printed value. Calls of active or inactive are those of the source.
Assays:
Staphylococcus aureus [1] = assay: Antimicrobial activity against methicillin resistant Staphylococcus aureus DM09809R by broth macrodilution method; assay type: functional
Summary of the method: (§1)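 Broth macrodilution MIC in Mueller Hinton broth following CLSI guidelines. Inoculum was prepared by direct colony suspension from an 18−20 h tryptic soy agar plate.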

Staphylococcus aureus [2] = assay: Antimicrobial activity against Staphylococcus aureus DM4001 by broth macrodilution method; assay type: functional; summary of the method: as §1
[3] = Induction of hemolysis in New Zealand white rabbit RBC after 1 hr; assay type: cell-based, Oryctolagus cuniculus, Erythrocyte; settings: for HC50 at 1 h: New Zealand white, red blood cells (RBC)
Summary of the method: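 Fresh red blood cells isolated from New Zealand white rabbits. Lysis measured over a compound concentration series; HC50 taken as the concentration lysing 50% of RBCs.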

Staphylococcus aureus [4] = assay: Antimicrobial activity against methicillin resistant Staphylococcus aureus DM21455 by broth macrodilution method; assay type: functional; summary of the method: as §1
Bacillus cereus = assay: Antimicrobial activity against Bacillus cereus ATCC 11778 by broth macrodilution method; assay type: functional
Summary of the method: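 CLSI broth macrodilution in Mueller Hinton broth. Inoculum was made by direct colony suspension from colonies on an 18−20 h tryptic soy agar plate. The value is the MIC.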

[5] = Selectivity index, ratio of HC50 for induction of hemolysis in New Zealand white rabbit RBC to MIC for Staphylococcus aureus DM09809R
[6] = Selectivity index, ratio of HC50 for induction of hemolysis in New Zealand white rabbit RBC to MIC for Staphylococcus aureus DM4001
[7] = Selectivity index, ratio of HC50 for induction of hemolysis in New Zealand white rabbit RBC to MIC for Bacillus cereus ATCC 11778
[8] = Selectivity index, ratio of HC50 for induction of hemolysis in New Zealand white rabbit RBC to MIC for Staphylococcus aureus DM21455
[9] = Retention time of the compound; assay type: physicochemical
Summary of the method: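 Reverse-phase HPLC of 20 μL injections of a 10 μg/mL sample at 1 mL/min. Gradient: 5−55% ACN over 5 min, then 55−95% over 15 min.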

Staphylococcus aureus [10] = assay: Bactericidal activity against Staphylococcus aureus DM21455 assessed as reduction in bacterial count 2048 ug/mL after 24 hrs by cell counting based time assay; assay type: functional, organism-based
Summary of the method: (§2)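 Time-kill at 35 °C with colonies taken from an 18−20 h tryptic soy agar plate and suspended in CA-MHB at 10^5−10^6 CFU/mL, then drug added. Aliquots taken at set times were diluted 10-fold serially in D/E neutralization broth, spread on tryptic soy agar, incubated 48−72 h at 35 °C, and colonies counted. Strains: MRSA DM21455, vanA and vanB VRE.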

Enterococcus [11] = assay: Antimicrobial activity against vancomycin-resistant Enterococcus isolates by broth macrodilution method; assay type: functional
Corynebacterium jeikeium = assay: Antimicrobial activity against Corynebacterium jeikeium isolates by broth macrodilution method; assay type: functional
Staphylococcus aureus [12] = assay: Antimicrobial activity against methicillin resistant Staphylococcus aureus DM21455 in absence of 4% BSA by broth macrodilution method; assay type: functional; summary of the method: as §1
Streptococcus = assay: Antimicrobial activity against Streptococcus isolates by broth macrodilution method; assay type: functional
Staphylococcus aureus [13] = assay: Antimicrobial activity against Staphylococcus aureus ATCC 29213 in presence of 4% BSA by broth macrodilution method; assay type: functional
Summary of the method: (§3)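 MIC by CLSI broth macrodilution in Mueller Hinton broth, with BSA added to the bacterial suspension at a final 4% w/v. Inoculum was made by direct colony suspension from an 18−20 h tryptic soy agar plate.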

Enterococcus [14] = assay: Bactericidal activity against vancomycin-resistant Enterococcus isolates assessed as reduction in bacterial count 2048 ug/mL after 2 hrs by cell counting based time assay; assay type: functional, organism-based; summary of the method: as §2
Staphylococcus aureus [15] = assay: Antimicrobial activity against Staphylococcus aureus ATCC 29213 in absence of 4% BSA by broth macrodilution method; assay type: functional; summary of the method: as §1
Staphylococcus aureus [16] = assay: Bactericidal activity against Staphylococcus aureus DM21455 assessed as reduction in bacterial count 2048 ug/mL after 2 hrs by cell counting based time assay; assay type: functional, organism-based; summary of the method: as §2
Enterococcus [17] = assay: Bactericidal activity against vancomycin-resistant Enterococcus isolates assessed as reduction in bacterial count 2048 ug/mL after 24 hrs by cell counting based time assay; assay type: functional, organism-based; summary of the method: as §2
Staphylococcus aureus [18] = assay: Antimicrobial activity against methicillin resistant Staphylococcus aureus DM21455 in presence of 4% BSA by broth macrodilution method; assay type: functional; summary of the method: as §3
Enterococcus [19] = assay: Antimicrobial activity against vancomycin-sensitive Enterococcus isolates by broth macrodilution method; assay type: functional
Listeria monocytogenes = assay: Antimicrobial activity against Listeria monocytogenes isolates by broth macrodilution method; assay type: functional
Staphylococcus aureus [20] = assay: Antimicrobial activity against Staphylococcus aureus ATCC 29213 at 0.5 times MIC measured after 17 passages by multistep passage drug resistance selection study relative to wild type Staphylococcus aureus ATCC 29213 before passage; assay type: functional
Summary of the method: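 Multipassage selection in S. aureus ATCC29213 across an eight-concentration dilution series. Growth was read after 20−22 h. Bacteria growing at 0.5 × MIC were repassaged into a fresh series, 17 passages in total. Resistance was defined as a more than 4-fold rise over the initial MIC.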

Staphylococcus aureus [21] = assay: Antimicrobial activity against Staphylococcus aureus ATCC 29213 by broth macrodilution method; assay type: functional; summary of the method: as §1
Staphylococcus aureus [22] = assay: Antimicrobial activity against Staphylococcus aureus ATCC 29213 infected in mouse cornea infection model assessed as reduction in viable bacterial count at 0.3% solution applied topically 5 times/day dosed 1 day after infection relative to control; assay type: functional
Summary of the method: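 Mouse cornea given three superficial 1 mm scratches on one eye under ketamine/xylazine, then 10 μL of S. aureus ATCC 29213 suspension (1 × 10^8 CFU/mL in USP phosphate buffer) applied topically. Treated topically 5 times/day from day 1 postinfection; PBS negative control; 4 mice/group killed on days 1, 2 and 3. Corneas homogenized in 0.9% NaCl with 0.25% BSA, plated in duplicate on TSA (48 h, 35 °C); log10 CFU/cornea.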

Compound	MIC (Staphylococcus aureus [1])	MIC (Staphylococcus aureus [2])	HC50 at 1 h [3]	MIC (Staphylococcus aureus [4])	MIC (Bacillus cereus)	Selectivity Index [5]	Selectivity Index [6]	Selectivity Index [7]	Selectivity Index [8]	further results
COC(=O)C(Cc1cnc[nH]1)NC(=O)COc1cc2oc3cc(OCC(=O)NC(Cc4cnc[nH]4)C(=O)OC)c(OC)c(CC=C(C)C)c3c(=O)c2c(O)c1CC=C(C)C (configuration not stated)	> 50 µg/mL	> 50 µg/mL	> 400 µg/mL	> 50 µg/mL	> 50 µg/mL	–	–	–	–	–
COc1c(O)cc2oc3cc(O)c(CC=C(C)C)c(O)c3c(=O)c2c1CC=C(C)C [MANGOSTIN]	2 µg/mL (≈ 4.87 µM)	2 µg/mL (≈ 4.87 µM)	–	2 µg/mL (≈ 4.87 µM)	2 µg/mL (≈ 4.87 µM)	5	5	5	5	–
CCOC(=O)[C@H](CCCNC(=N)N)NC(=O)COc1cc2oc3cc(OCC(=O)N[C@@H](CCCNC(=N)N)C(=O)OCC)c(OC)c(CC=C(C)C)c3c(=O)c2c(O)c1CC=C(C)C	12 µg/mL (≈ 13.4 µM)	6 µg/mL (≈ 6.7 µM)	56 µg/mL	6 µg/mL (≈ 6.7 µM)	12 µg/mL (≈ 13.4 µM)	5	9	5	9	Retention_time [9]: 8.38 min
COc1c(OCC(=O)N[C@@H](CCCNC(=N)N)C(N)=O)cc2oc3cc(OCC(=O)N[C@@H](CCCNC(=N)N)C(N)=O)c(CC=C(C)C)c(O)c3c(=O)c2c1CC=C(C)C	6 µg/mL (≈ 7.17 µM)	6 µg/mL (≈ 7.17 µM)	128 µg/mL	1 µg/mL (≈ 1.19 µM)	6 µg/mL (≈ 7.17 µM)	13	13	13	128	Retention_time [9]: 7.4 min
CN[C@H](CC(C)C)C(=O)N[C@H]1C(=O)N[C@@H](CC(N)=O)C(=O)N[C@H]2C(=O)N[C@H]3C(=O)N[C@H](C(=O)N[C@H](C(=O)O)c4cc(O)cc(O)c4-c4cc3ccc4O)[C@H](O)c3ccc(c(Cl)c3)Oc3cc2cc(c3O[C@@H]2O[C@H](CO)[C@@H](O)[C@H](O)[C@H]2O[C@H]2C[C@](C)(N)[C@H](O)[C@H](C)O2)Oc2ccc(cc2Cl)[C@H]1O [VANCOMYCIN]	–	–	–	–	–	–	–	–	–	Activity (Staphylococcus aureus [10]): inactive; MIC (Enterococcus [11]): 8 µg/mL (≈ 5.52 µM); MIC (Corynebacterium jeikeium): 0.5 µg/mL (≈ 0.345 µM); MIC (Staphylococcus aureus [12]): 0.78 µg/mL (≈ 0.538 µM); MIC (Streptococcus): 0.5 µg/mL (≈ 0.345 µM); MIC (Staphylococcus aureus [13]): 1.56 µg/mL; Activity (Enterococcus [14]): inactive; MIC (Staphylococcus aureus [15]): 0.78 µg/mL (≈ 0.538 µM); Activity (Staphylococcus aureus [16]): inactive; Activity (Enterococcus [17]): inactive; MIC (Staphylococcus aureus [18]): 0.78 µg/mL; MIC (Enterococcus [19]): 1 µg/mL (≈ 0.69 µM); MIC (Listeria monocytogenes): 0.5 µg/mL (≈ 0.345 µM)
COc1c(O)cc2oc3cc(O)c(CCC(C)C)c(O)c3c(=O)c2c1CCC(C)C	–	50 µg/mL (≈ 121 µM)	–	–	–	–	–	–	–	–
CCN(CC)CCCCOc1cc2oc3cc(OCCCCN(CC)CC)c(OC)c(CCC(C)C)c3c(=O)c2c(O)c1CCC(C)C	–	3 µg/mL (≈ 4.48 µM)	–	–	–	–	–	–	–	–
H-GIGKFLKKAKKFGKAFVKILKK-NH2 [PEXIGANAN]	25 µg/mL	12.5 µg/mL	120 µg/mL	12.5 µg/mL	12.5 µg/mL	2	2	2	2	MIC (Staphylococcus aureus [12]): 12.5 µg/mL; MIC (Staphylococcus aureus [13]): 200 µg/mL; MIC (Staphylococcus aureus [15]): 12.5 µg/mL; MIC (Staphylococcus aureus [18]): 200 µg/mL
CCN(CC)CCCCOc1ccc2c(=O)c3c(O)cc(OCCCCN(CC)CC)cc3oc2c1	–	> 50 µg/mL	–	–	–	–	–	–	–	–
CCn1cc(C(=O)O)c(=O)c2cc(F)c(N3CCNCC3)cc21 [NORFLOXACIN]	–	–	–	–	–	–	–	–	–	Ratio (Staphylococcus aureus [20]): 64; MIC (Staphylococcus aureus [21]): 2 µg/mL (≈ 6.26 µM)
COc1c(OCC(=O)N[C@@H](CCCNC(=N)N)C(=O)OC(C)(C)C)cc2oc3cc(OCC(=O)N[C@@H](CCCNC(=N)N)C(=O)OC(C)(C)C)c(CC=C(C)C)c(O)c3c(=O)c2c1CC=C(C)C	12 µg/mL (≈ 12.6 µM)	12 µg/mL (≈ 12.6 µM)	79 µg/mL	12 µg/mL (≈ 12.6 µM)	12 µg/mL (≈ 12.6 µM)	7	7	7	7	Retention_time [9]: 9.51 min
N=C(N)NCCCCC(=O)Nc1cc(C(F)(F)F)cc(NC(=O)c2cc(C(=O)Nc3cc(C(F)(F)F)cc(NC(=O)CCCCNC(=N)N)c3O[C@@H]3CCNC3)ncn2)c1O[C@@H]1CCNC1 [BRILACIDIN]	4 µg/mL (≈ 4.27 µM)	4 µg/mL (≈ 4.27 µM)	175 µg/mL	4 µg/mL (≈ 4.27 µM)	4 µg/mL (≈ 4.27 µM)	44	44	44	44	–
O=c1c2ccc(O)cc2oc2cc(O)cc(O)c12	–	> 50 µg/mL	–	–	–	–	–	–	–	–
COc1c(OCC(=O)O)cc2oc3cc(OCC(=O)O)c(CC=C(C)C)c(O)c3c(=O)c2c1CC=C(C)C	> 50 µg/mL	> 50 µg/mL	> 400 µg/mL	> 50 µg/mL	> 50 µg/mL	–	–	–	–	–
CCCCCCCCNCCC[C@@H](C)[C@H]1CC[C@H]2[C@H]3[C@H](OCCCN)C[C@H]4C[C@H](OCCCN)CC[C@]4(C)[C@H]3C[C@H](OCCCN)[C@]12C	0.4 µg/mL (≈ 0.591 µM)	0.4 µg/mL (≈ 0.591 µM)	–	0.4 µg/mL (≈ 0.591 µM)	0.4 µg/mL (≈ 0.591 µM)	73	73	73	73	MHC ([3]; erythrocyte, 1 h): 29 µg/mL
CCCCCCCCCC(=O)N[C@@H](Cc1c[nH]c2ccccc12)C(=O)N[C@H](CC(N)=O)C(=O)N[C@@H](CC(=O)O)C(=O)N[C@@H]1C(=O)NCC(=O)N[C@@H](CCCN)C(=O)N[C@@H](CC(=O)O)C(=O)N[C@H](C)C(=O)N[C@@H](CC(=O)O)C(=O)NCC(=O)N[C@H](CO)C(=O)N[C@@H]([C@H](C)CC(=O)O)C(=O)N[C@@H](CC(=O)c2ccccc2N)C(=O)O[C@@H]1C	–	–	–	–	–	–	–	–	–	MIC (Staphylococcus aureus [12]): 0.39 µg/mL (≈ 0.241 µM); MIC (Staphylococcus aureus [13]): 6.25 µg/mL; MIC (Staphylococcus aureus [15]): 0.39 µg/mL (≈ 0.241 µM); MIC (Staphylococcus aureus [18]): 6.25 µg/mL
O=c1c2ccc(OCCCCBr)cc2oc2cc(OCCCCBr)cc(O)c12	–	> 50 µg/mL	–	–	–	–	–	–	–	–
COC(=O)C(CCCCN)NC(=O)COc1cc2oc3cc(OCC(=O)NC(CCCCN)C(=O)OC)c(OC)c(CC=C(C)C)c3c(=O)c2c(O)c1CC=C(C)C (configuration not stated)	6 µg/mL (≈ 7.4 µM)	6 µg/mL (≈ 7.4 µM)	39 µg/mL	12 µg/mL (≈ 14.8 µM)	12 µg/mL (≈ 14.8 µM)	–	–	–	–	–
COc1c(N2CCNC(C)C2)c(F)cc2c(=O)c(C(=O)O)cn(C3CC3)c12 (configuration not stated) [GATIFLOXACIN]	–	–	–	–	–	–	–	–	–	Ratio (Staphylococcus aureus [20]): 64; Ratio (Staphylococcus aureus [22]): 2.06; MIC (Staphylococcus aureus [21]): 0.1 µg/mL (≈ 0.266 µM)
COc1c(OCCCCBr)cc2oc3cc(OCCCCBr)c(CCC(C)C)c(O)c3c(=O)c2c1CCC(C)C	–	> 50 µg/mL	–	–	–	–	–	–	–	–

From ChEMBL document CHEMBL3414569, “Amino acid modified xanthone derivatives: novel, highly promising membrane-active antimicrobials for multidrug-resistant Gram-positive bacterial infections” (J Med Chem, 2015)
